Screening data as filed in PubChem.
Lmaj promast – reduces viability of Leishmania major promastigotes | resazurin fluorescence viability | inhibition, % at 10 µM | 9% of 200,000 active; in the data active means inhibition above about 50%;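 further: promastigotes grown with compound for 44 hours at 28 °C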
Mdm2-MdmX inh – inhibitors of human Mdm2/MdmX interaction; SaOS-2 split-luciferase Mdm2/MdmX complementation, luminescence; 3% of 330,000 active; O15151+Q00987; inhibition, % at 8 µM;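 active means inhibition of at least 50% at 8 µM in the primary screen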
Target sequence (O15151 whole entry, looked up): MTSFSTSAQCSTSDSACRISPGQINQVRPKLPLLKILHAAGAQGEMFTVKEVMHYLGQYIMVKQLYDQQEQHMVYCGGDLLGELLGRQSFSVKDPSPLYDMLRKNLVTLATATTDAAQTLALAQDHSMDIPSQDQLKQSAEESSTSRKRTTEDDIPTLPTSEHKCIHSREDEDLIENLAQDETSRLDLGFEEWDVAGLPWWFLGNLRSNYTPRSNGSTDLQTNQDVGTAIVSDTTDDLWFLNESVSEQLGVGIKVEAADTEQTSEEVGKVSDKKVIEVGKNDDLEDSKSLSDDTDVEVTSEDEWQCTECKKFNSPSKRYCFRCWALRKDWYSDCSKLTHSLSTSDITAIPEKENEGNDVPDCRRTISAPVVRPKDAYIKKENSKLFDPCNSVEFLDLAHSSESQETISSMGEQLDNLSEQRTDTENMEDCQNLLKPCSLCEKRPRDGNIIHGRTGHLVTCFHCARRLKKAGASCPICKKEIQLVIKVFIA
Target sequence (Q00987 whole entry, looked up): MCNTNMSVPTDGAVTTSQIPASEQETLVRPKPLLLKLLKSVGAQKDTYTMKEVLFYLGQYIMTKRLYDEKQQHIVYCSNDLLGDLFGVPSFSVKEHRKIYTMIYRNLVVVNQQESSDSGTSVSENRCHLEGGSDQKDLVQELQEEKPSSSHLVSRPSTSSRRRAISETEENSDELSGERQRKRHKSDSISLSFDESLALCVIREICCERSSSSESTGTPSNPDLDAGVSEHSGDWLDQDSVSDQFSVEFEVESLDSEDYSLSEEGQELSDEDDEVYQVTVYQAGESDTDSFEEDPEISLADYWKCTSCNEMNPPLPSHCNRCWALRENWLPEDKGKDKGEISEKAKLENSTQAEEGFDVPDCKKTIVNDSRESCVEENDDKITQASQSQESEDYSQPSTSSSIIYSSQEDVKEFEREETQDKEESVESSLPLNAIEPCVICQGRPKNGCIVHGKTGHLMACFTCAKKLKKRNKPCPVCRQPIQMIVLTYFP
CSC inhib – cancer stem cell inhibition; inhibition, % at 7.5 µM; 1.1% of 300,000 active; cancer stem cell-like cells viability, luminescence; in the data active means inhibition above about 75%; inconclusive means no clear call, values can overlap the other calls; tested in HMLE shEcad cells
T cruzi inh – blocks replication of Trypanosoma cruzi | 1.4% of 300,000 active | inhibition, % (no concentration beside the values) | T. cruzi beta-gal in NIH3T3, luminescence, 90 h | AID 1885;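 active means mean inhibition across valid replicates above about 55%, limit read from the data; inconclusive means mean below that limit but half or more replicates reach it; inactive means mean below it, under half of replicates reach it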;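 further: signal also drops with host cell toxicity which is not excluded here; 0% = plate median of DMSO wells and 100% = zero luminescence signal; higher percent means less beta-gal luminescence so fewer parasites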
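System: mouse NIH/3T3 fibroblasts infected with β-gal-expressing T. cruzi Tulahuen C4 / Input: NIH/3T3 cells, 5,000 per well / Buffer or medium: Low-serum DMEM with 2% FBS / Probe or stimulus: 5000 reporter trypomastigotes per well / Schedule: ≥90 h infection period, 3 h prior cell attachment / Measured by: GalScreen luminescence, 60 min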
Beta apoptosis – beta cell apoptosis inhibition. INS-1E cytokine-induced death, ATP luminescence, 48 h; percent of positive-control rescue, neutral wells zero. protection from apoptosis, % (concentration not given with the values). 0.8% of 300,000 active. AID 435005;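 active means Every replicate reaches about 75%, or at least half do and their mean reaches it too, limit read from the data; inconclusive means At least half of replicates reach the limit but their mean does not; inactive means Under half of replicates reach the limit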;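 further: 0% = cytokine-treated negative control wells and 100% = positive control rescue; higher means more ATP so stronger rescue from cytokine killing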
SKKanGAS inh – SKKanGAS growth inhibition | S. pyogenes SKKanGAS, kanamycin growth, BacTiter-Glo, 6 h | inhibition, % at 7.5 µM | 1.3% of 300,000 active;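 active means mean replicate score, as percent of positive control median, at least 50; inconclusive means mean below 50 but one replicate at or above 50; inactive means mean and every replicate below 50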;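 further: strain carries kanamycin resistance gene driven by streptokinase promoter and grows in 40 µg/ml kanamycin; loss of luminescence reflects streptokinase promoter inhibition or plain growth inhibition; 0% = median of DMSO wells and 100% = positive control at its reference dose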
Mdm2-MdmX conf – human Mdm2/MdmX binding inhibition, confirmed | luminescent assay | 55% of 10,000 active | shares compounds with Mdm2-MdmX inh | inhibition, % at 8 µM; in the data active means inhibition above about 40%
Full FLuc ctr – inhibits full-length luciferase, flagging false Mdm2/MdmX hits; AID 504607; 77% of 6,200 active; SaOS-2 full-length luciferase counterscreen, luminescence; shares compounds with Mdm2-MdmX inh; inhibition, % at 8 µM;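 active means mean inhibition at 8 µM reaching about 37%, which flags the compound as non-specific, limit read from the data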;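 further: p53-null SaOS-2 cells with luciferase driven by a doxycycline-inducible promoter; compound on cells about two nights before reading with doxycycline added after day one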
An asterisk follows results filed as active. Shown are actives, neighbours in structure and some others; about 9.4% of the full set was active somewhere.

`CCCNC(=O)Cn1nc([N+](=O)[O-])c([N+](=O)[O-])c1C` gave Lmaj promast 24, Mdm2-MdmX inh 1, CSC inhib -8, T cruzi inh 14, Beta apoptosis -5 and SKKanGAS inh 3.
Screening O=C(CSc1nc(-c2ccccc2)c(-c2ccccc2)[nH]1)NCc1ccco1 returned Lmaj promast 6, Mdm2-MdmX inh 53*, CSC inhib 56, T cruzi inh 5, Beta apoptosis -5, SKKanGAS inh 1, Mdm2-MdmX conf 56* and Full FLuc ctr 73*.
CCN1C(=O)c2cccc3c(Cl)ccc1c23 was read as Mdm2-MdmX inh 50*, CSC inhib -19, T cruzi inh 14, SKKanGAS inh -3 and Mdm2-MdmX conf -5.
`Cc1cccc(C(=O)NNC(=O)c2cc3cc4ccccc4nc3s2)c1` gave Lmaj promast -5, Mdm2-MdmX inh 51*, CSC inhib -13, Beta apoptosis 7, SKKanGAS inh -6 and Mdm2-MdmX conf 7.
CC1=Nc2cc(C(=O)NCCN3CCOCC3)ccc2Sc2c(C)ccc(C)c21 was read as Mdm2-MdmX inh 64*, CSC inhib 42, T cruzi inh -1, Beta apoptosis 1, SKKanGAS inh 3, Mdm2-MdmX conf 52* and Full FLuc ctr 47*.
`C=CCc1cccc(/C=N/NC(=O)C(C)Nc2ccc(C)cc2)c1O` (stereo not given) gave Lmaj promast 29, Mdm2-MdmX inh 70*, CSC inhib 50, T cruzi inh 49, Beta apoptosis 72, SKKanGAS inh 44, Mdm2-MdmX conf 67* and Full FLuc ctr 42*.
`Cc1ccc(OCCNC(=O)c2cccc(S(=O)(=O)NCc3ccccc3)c2)cc1` gave Mdm2-MdmX inh 60*, Mdm2-MdmX conf 77* and Full FLuc ctr 54*.
Screening CC(C)(C)c1cc(NC(=O)CCl)n(-c2ccccc2)n1 returned Mdm2-MdmX inh 79*, CSC inhib 15, T cruzi inh 36, Beta apoptosis -15, SKKanGAS inh -1, Mdm2-MdmX conf 58* and Full FLuc ctr 24.
`Clc1ccc(OCCCCN2CCCCC2)cc1` gave Mdm2-MdmX inh -4, CSC inhib -10, T cruzi inh 16, Beta apoptosis -4 and SKKanGAS inh -1.
COc1ccccc1CNC(=O)COC(=O)c1nc(Cl)ccc1Cl was read as Mdm2-MdmX inh -3, CSC inhib -15, T cruzi inh -5, Beta apoptosis -7 and SKKanGAS inh -1.
For COc1cc(-c2cc(-c3ccc(O)cc3)nc(N)c2C#N)ccc1O the results were Lmaj promast 34, Mdm2-MdmX inh 81*, CSC inhib -11, T cruzi inh 8, Beta apoptosis -19, SKKanGAS inh 20, Mdm2-MdmX conf 54* and Full FLuc ctr 92*.
For N=c1c(S(=O)(=O)c2ccc(F)cc2)cc2c(=O)n3ccccc3nc2n1CC1CCCO1 (stereo not given) the results were Mdm2-MdmX inh 11, CSC inhib 16, T cruzi inh 10 and SKKanGAS inh -12.
Screening Cc1ccc(C)c(C(=O)O/N=C(\N)c2ccc(Br)cc2)c1 returned Lmaj promast 10, Mdm2-MdmX inh 57*, CSC inhib 0, T cruzi inh 1, Beta apoptosis -5, SKKanGAS inh 3, Mdm2-MdmX conf 54* and Full FLuc ctr 104*.
COc1cccc(C2c3[nH]c4ccccc4c3CCN2Cc2cccn2-c2ncccn2)c1 (stereo not given) was read as Lmaj promast 11, Mdm2-MdmX inh 8, CSC inhib 8, T cruzi inh 50, Beta apoptosis 4 and SKKanGAS inh -2.
For Cc1ccc(S(=O)(=O)N2CCCCC2CCNC(=O)C(=O)Nc2ccccc2F)cc1 (stereo not given) the results were Mdm2-MdmX inh 52*, CSC inhib 39, T cruzi inh 12, Beta apoptosis 7, SKKanGAS inh -3, Mdm2-MdmX conf 75* and Full FLuc ctr 54*.
For COc1ccccc1-c1csc2ncnc(Sc3nnnn3C)c12 the results were Mdm2-MdmX inh 47, CSC inhib -4 and Beta apoptosis -23.
Screening CCCCCCCNC(=O)C1(CC2CC(c3ccc(Cl)cc3)=NO2)CCN(C(=O)c2cc(OCC)c(OCC)c(OCC)c2)CC1 (stereo not given) returned Mdm2-MdmX inh 35, CSC inhib 2, T cruzi inh 39, Beta apoptosis 12 and SKKanGAS inh 28.
O=c1[nH]c(=O)n(-c2ccc(F)cc2)c2c1C(C(F)(F)F)(C(F)(F)F)N=C(c1ccc(F)cc1)N2 was read as Lmaj promast 1, Mdm2-MdmX inh 53*, T cruzi inh -13, Beta apoptosis 76*, SKKanGAS inh 4, Mdm2-MdmX conf 38 and Full FLuc ctr 68*.
CCCCNC(=O)COn1nnc2ccc(S(=O)(=O)N3CCOCC3)cc21 was read as Mdm2-MdmX inh 7, CSC inhib -3, T cruzi inh -3, Beta apoptosis -1 and SKKanGAS inh -2.
CC(C)(C)C(=O)Nc1cccc(-c2cc(-c3c(Cl)cccc3Cl)no2)c1 was read as Mdm2-MdmX inh 24, CSC inhib 46, T cruzi inh 52, Beta apoptosis 11 and SKKanGAS inh 14.
For CCN(c1cccc(C)c1)S(=O)(=O)c1ccc(-c2cc(C)no2)s1 the results were Mdm2-MdmX inh 53*, CSC inhib 58, T cruzi inh 6, Beta apoptosis 8, SKKanGAS inh -3, Mdm2-MdmX conf 53* and Full FLuc ctr 69*.
Oc1c(CN2CCc3ccccc3C2)cc(Cl)c2cccnc12 was read as Lmaj promast 100*, Mdm2-MdmX inh 70*, CSC inhib 84*, T cruzi inh 51, Beta apoptosis 8, SKKanGAS inh 89*, Mdm2-MdmX conf 80* and Full FLuc ctr 46*.
For CC(C)(C)C1CCc2c(C(=O)NNC(=O)/C=C/C(=O)O)csc2C1 (stereo not given) the results were Lmaj promast -6, Mdm2-MdmX inh -28, CSC inhib 3, T cruzi inh 1, Beta apoptosis 0 and SKKanGAS inh 25.
`Cc1cc(C)cc(N(CC(=O)Nc2ccc(Br)cc2)S(=O)(=O)c2c(C)[nH]c(=O)[nH]c2=O)c1` gave Mdm2-MdmX inh 15, CSC inhib 1, T cruzi inh 5, Beta apoptosis -3 and SKKanGAS inh -3.
Screening CCC(C)(C)n1nnnc1C(C(C)C)N(Cc1cccnc1)Cc1ccco1 (stereo not given) returned Lmaj promast 45, Mdm2-MdmX inh 14, CSC inhib 4, T cruzi inh 50, Beta apoptosis 3 and SKKanGAS inh -7.
For OCCN1CCN(C2Cc3cc(Cl)ccc3Sc3ccc(Cl)cc32)CC1 (stereo not given) (tested in a mixture with another compound) the results were Lmaj promast 55*, Mdm2-MdmX inh 59*, T cruzi inh 14, Beta apoptosis 101*, SKKanGAS inh 11 and Mdm2-MdmX conf 30.
